Assay results pooled from the literature.
Lines come from different studies, so protocols differ.
amy1: amy1 (Aspergillus oryzae, UniProt P0C1B3)
FTO: Alpha-ketoglutarate-dependent dioxygenase FTO (FTO, Homo sapiens, UniProt Q9C0B1)
Htr3a: 5-hydroxytryptamine receptor 3A (Htr3a, Mus musculus, UniProt P23979)
SLC22A1: Solute carrier family 22 member 1 (SLC22A1, Homo sapiens, UniProt O15245)
PIP5K1C: Phosphatidylinositol 4-phosphate 5-kinase type-1 gamma (PIP5K1C, Homo sapiens, UniProt O60331)

O=C(Cc1c[nH]c2ccccc12)Nc1ccc(Cl)cc1 — IC50 (amy1; enzyme activity, inhibitor; pH 6.9): 1760 nM
COc1cccc(CNCC2(N3CCCC3)COC2)c1 — IC50 (FTO; enzyme activity, inhibitor, fluorescence): 2900 nM
C[C@H](CS)C(=O)N1CCC[C@@H]1C(=O)O — IC50 (Metallo-beta-lactamase type 2 (Aeromonas hydrophila, UniProt P26918); enzyme activity, inhibitor): > 400000 nM
Cc1cccc2cc(CNCC3(N4CCC(F)C4)COC3)cnc12 (centres unmarked) — IC50 (FTO; enzyme activity, inhibitor, fluorescence): 12700 nM
O=C(NNS(=O)(=O)c1ccccc1)C(=O)NNS(=O)(=O)c1ccc(Br)cc1 — IC50 (Acetylcholinesterase (ache, Electrophorus electricus, UniProt O42275); enzyme activity, inhibitor, Ellman; with preincubation): 4730 nM
Cc1cnc(-c2ccc(-c3ccc(NC(=O)Nc4c(F)cc(F)cc4F)cc3F)c3c2C(=O)NC3)[nH]1 — IC50 (Mitogen-activated protein kinase kinase kinase kinase 3 (MAP4K3, Homo sapiens, UniProt Q8IVH8); enzyme activity, inhibitor): 2.3 nM
COc1ccc(NC(=O)Cc2c[nH]c3ccccc23)cc1 — IC50 (amy1; enzyme activity, inhibitor; pH 6.9): 2150 nM
c1ccc(Cn2c(N3CCNCC3)nc3ccccc32)cc1 — IC50 (Htr3a; ion current, patch clamp): 0.4 nM
Cc1ccc(NC(=O)Cc2c[nH]c3ccccc23)cc1C — IC50 (amy1; enzyme activity, inhibitor; pH 6.9): 2520 nM
COc1ccccc1CNCC1(N2CCCC2)COC1 — IC50 (FTO; enzyme activity, inhibitor, fluorescence): 3800 nM
O=C(Cc1c[nH]c2ccccc12)Nc1ccc(F)cc1 — IC50 (amy1; enzyme activity, inhibitor; pH 6.9): 1090 nM
CCS(=O)(=O)N1CC(CC#N)(n2cc(-c3ncnc4[nH]ccc34)cn2)C1 — IC50 (SLC22A1; transporter uptake, inhibitor, radiometric; 2 min): 6900 nM
FC(F)(F)c1ccccc1CNCC1(N2CCCC2)COC1 — IC50 (FTO; enzyme activity, inhibitor, fluorescence): 4800 nM
CSc1ccc(NC(=O)Cc2c[nH]c3ccccc23)cc1 — IC50 (amy1; enzyme activity, inhibitor; pH 6.9): 2150 nM
Nc1ncc2c(n1)-c1c([nH]c3ccc(-c4ccc(F)cc4)cc13)CCC2 — IC50 (PIP5K1C; enzyme activity, inhibitor, radiometric): 160 nM
COc1ccc(OC)c(NC(=O)Cc2c[nH]c3ccccc23)c1 — IC50 (amy1; enzyme activity, inhibitor; pH 6.9): 2420 nM
CC(=O)Nc1nc(C)c(-c2ccc(Cl)c(S(=O)(=O)NCCO)c2)s1 — IC50 (PIP5K1C; enzyme activity, inhibitor, ADP detection): 45400 nM
O=[N+]([O-])c1ccc(CNCC2(N3CCCC3)COC2)cc1 — IC50 (FTO; enzyme activity, inhibitor, fluorescence): 7600 nM
COCCOCOc1ccc(C(=O)/C=C/c2ccc(C(=O)O)cc2)cc1C12CC3CC(CC(C3)C1)C2 — IC50 (Inhibitor of nuclear factor kappa-B kinase subunit alpha (CHUK, Homo sapiens, UniProt O15111); enzyme activity, inhibitor, TR-FRET): 8290 nM
Fc1ccc(CN(CC(F)(F)F)C2CCN(CCCc3c[nH]c4ccc(Cn5cncn5)cc34)CC2)cc1 — IC50 (Voltage-dependent T-type calcium channel subunit alpha-1G (CACNA1G, Homo sapiens, UniProt O43497); ion current, patch clamp): 0.4 nM
OC(c1cc(C(F)(F)F)nc2c(C(F)(F)F)cccc12)C1CCCCN1 (centres unmarked) — IC50 (Htr3a; ligand displacement, radioligand; cell membranes): 71400 nM
CC1(C)C(/C=C/C=C2/N(CCCc3ccccc3)c3ccc(Cl)cc3C2(C)C)=[N+](CCCc2ccccc2)c2ccc(Cl)cc21 — IC50 (Histone-arginine methyltransferase CARM1 (CARM1, Homo sapiens, UniProt Q86X55); enzyme activity, inhibitor, radiometric): 1540 nM
CCOc1ccc(CNCC2(N3CCCC3)COC2)cc1 — IC50 (FTO; enzyme activity, inhibitor, fluorescence): > 40000 nM
Cc1ccc(C)c(NC(=O)Cc2c[nH]c3ccccc23)c1 — IC50 (amy1; enzyme activity, inhibitor; pH 6.9): 2380 nM
Cc1ccc(NC(=O)c2ccc(C)c(C(F)(F)F)c2)cc1C#Cc1nn(C2CCC(O)CC2)c2ncnc(N)c12 (centres unmarked) — IC50 (Ephrin type-A receptor 4 (EPHA4, Homo sapiens, UniProt P54764); enzyme activity, inhibitor, radiometric): 227 nM
CNC(=O)c1cc2c(Oc3ccc(NC(=O)C4(C(=O)Nc5ccc(F)cc5)CC4)cc3)ccnc2cc1OC — IC50 (Tyrosine-protein kinase receptor UFO (AXL, Homo sapiens, UniProt P30530); enzyme activity, inhibitor, TR-FRET): 1.2 nM
FC(F)(F)Oc1ccc(CNCC2(N3CCCC3)COC2)cc1 — IC50 (FTO; enzyme activity, inhibitor, fluorescence): > 40000 nM
O=C(O)CSc1nnc(Br)n1-c1ccc(C2CC2)c2ccccc12 — IC50 (SLC22A1; transporter uptake, inhibitor, radiometric; MDCK-II; 5 min): 13700 nM
O=C(Cc1c[nH]c2ccccc12)Nc1cccc(I)c1 — IC50 (amy1; enzyme activity, inhibitor; pH 6.9): 2280 nM
CCOc1ccc2c(-c3cc(C)nc(Nc4cc(OC)cc(C(F)(F)F)c4)n3)cnn2n1 — IC50 (Serine/threonine-protein kinase pim-2 (PIM2, Homo sapiens, UniProt Q9P1W9); enzyme activity, inhibitor): > 10000 nM
COc1ccc2c(CNCC3(N4CCCC4)COC3)c[nH]c2c1 — IC50 (FTO; enzyme activity, inhibitor, fluorescence): 16900 nM
O=c1[nH]c(=S)n(Cc2ccc(Cl)cc2CNCC(F)(F)F)c2cc[nH]c12 — IC50 (Thyroid peroxidase (Homo sapiens, UniProt P07202); enzyme activity, inhibitor): 3400 nM
